Shown are actives, neighbours in structure and some others; about 3.5% of the full set was active somewhere.
MrgX1 allo act – allosterically activates human MrgX1 receptor signaling; Q96LB2; MrgX1-HEK293, Fluo-4 calcium flux, FDSS; active compounds read high; B-score at 10 µM; 0.63% of 310,000 active; AID 588675;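 active = plate-corrected calcium response at least 3 library SD above typical, normal starting fluorescence, not activating the receptor alone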;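 note: compound read alongside a low EC10 to EC30 dose of BAM8-22 agonist; peak minus trough fluorescence over baseline measured at the second addition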
Target sequence (Q96LB2 whole entry, looked up): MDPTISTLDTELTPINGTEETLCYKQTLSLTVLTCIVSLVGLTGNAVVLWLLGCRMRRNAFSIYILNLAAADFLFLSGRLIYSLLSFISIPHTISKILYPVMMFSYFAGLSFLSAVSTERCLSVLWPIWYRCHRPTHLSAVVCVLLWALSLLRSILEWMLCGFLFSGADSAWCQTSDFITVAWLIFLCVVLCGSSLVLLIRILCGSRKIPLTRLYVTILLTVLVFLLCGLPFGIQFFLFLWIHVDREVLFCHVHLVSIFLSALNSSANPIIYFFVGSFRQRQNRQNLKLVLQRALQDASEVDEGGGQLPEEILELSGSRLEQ
MrgX1 antagonist – human MrgX1 receptor antagonism, primary screen | 1.3% of 310,000 active | MRGX1-HEK293 calcium flux, Fluo-4, BAM8-22 antagonism; active compounds read low | B-score at 10 µM | AID 588676;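 active = calcium-response B-score plate-corrected more than 3 library SD below zero, starting fluorescence within 5 deviations, no agonist response on first addition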;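 note: peak minus trough fluorescence over baseline after final BAM8-22 challenge near maximal dose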
MrgX1 agonist – activates human MrgX1 receptor signaling. MrgX1-HEK293 cells, Fluo-4 calcium fluorescence, agonist mode; active compounds read high. B-score at 10 µM. 0.44% of 310,000 active. AID 588627;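 active = calcium response B-score plate-corrected fluorescence ratio at least 3 library SD, with starting fluorescence B-score inside 5 SD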
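Test system: HEK293 cells stably expressing human MrgX1 receptor; Input: fifteen thousand cells per well; Dosing: compound delivered in addition one of three; Schedule: overnight seeding, then 1 h dark dye loading; Technique: Fluo-4 NW calcium fluorescence; Measure: B-scored fluorescence response ratio; Controls: positive and negative controls per plate.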
RGS4 inh – human RGS4 inhibition | P49798 | HEK293 M3R/RGS4 inducible, Fluo-4 calcium flux; active compounds read high; triggered by carbachol at its EC20 | B-score at 10 µM | 0.45% of 310,000 active;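 active = B-score, a plate-corrected calcium signal, over three deviations above library mean, with baseline fluorescence within five deviations of library mean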;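 note: RGS4 expression induced by doxycycline in cells with stable M3 receptor; B-score is computed from the integrated fluorescence ratio over baseline after carbachol; higher B-score means a larger calcium signal and so more RGS4 inhibition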
Target sequence (P49798 whole entry, looked up): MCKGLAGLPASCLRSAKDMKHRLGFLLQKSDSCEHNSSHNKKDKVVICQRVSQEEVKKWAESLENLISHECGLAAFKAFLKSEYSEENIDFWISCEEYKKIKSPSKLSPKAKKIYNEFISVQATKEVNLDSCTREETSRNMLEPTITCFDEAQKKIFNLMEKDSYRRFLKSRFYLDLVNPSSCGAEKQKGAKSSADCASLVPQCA
RGS4 pot – potentiators or activators of RGS4. 0.92% of 310,000 active. HEK293 M3R/inducible RGS4, carbachol calcium flux Fluo4; active compounds read low. B-score at 10 µM;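 active = B-score of the integrated calcium signal more than 4 SD below the library mean, with starting fluorescence not abnormally high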;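 note: negative B-score means reduced calcium response which marks RGS4 activation or potentiation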
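Assay system: Inducible-RGS4 HEK293 cells carrying M3 receptor | Schedule: Compound preincubation 20 min at room temperature before agonist | Signal: Kinetic calcium fluorescence imaging with Fluo4-AM dye, 2 µM | Read-out basis: B score from integrated fluorescence ratio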
* marks the source's active call; other numbers are inactive results; i = inactive; nt = not tested or not shown.

SMILES	MrgX1 allo act	MrgX1 antagonist	MrgX1 agonist	RGS4 inh	RGS4 pot
S=C(NCc1ccc(Cl)cc1)NCc1ccco1	i	i	i	i	i
CC1CCCN(c2ccc(C(=O)NCc3ccco3)cc2[N+](=O)[O-])C1 (stereo not given)	i	-6.4*	i	i	i
CC1CCN(C2=NN3C(=N)/C(=C\c4ccc(OC(=O)c5ccco5)cc4)C(=O)N=C3S2)CC1	i	i	i	i	i
Cc1ccc(S(=O)(=O)N(C)c2ccc3sc(C)nc3c2)cc1	i	i	i	i	i
CC(=O)N1CCN(Cc2nc(C(c3ccccc3)c3ccccc3)no2)CC1	i	i	i	i	-7.5*
CCC(O)(CCN1CCCCC1)c1ccccc1 (stereo not given)	i	i	i	i	-7*
Cc1ccnc(SCC(=O)c2ccc([N+](=O)[O-])cc2)n1	i	i	i	i	i
CCC(C)N(C(=O)COc1ccccc1C(=O)NCc1ccccc1)C1CCS(=O)(=O)C1 (stereo not given)	i	-6.2*	i	i	i
O=C(Nc1ncc([N+](=O)[O-])s1)c1ccc2c(c1)OCO2	i	i	i	i	i
COc1ccc(CN(CCC(c2ccc(F)cc2)C2CCOC(C)(C)C2)C(=O)c2ccco2)cc1 (stereo not given)	i	i	i	i	-8.2*
CCOc1cc(/C=C2\C(=N)N3N=CSC3=NC2=O)ccc1OS(=O)(=O)c1ccccc1	i	i	57*	i	i
CC(C)Oc1ccc(OCCSc2nc3ccccc3n2CC(=O)O)cc1	i	i	i	i	i
CN1CCC=C(C(=O)N2c3ccccc3Sc3ccc(Cl)cc32)C1	i	i	i	i	-10*
COC(=O)c1cc2sccc2n1Cc1nc(-c2cccc(Cl)c2)oc1C	i	i	i	i	i
COCCC(=O)NNS(=O)(=O)c1ccc(Cl)cc1	i	i	i	i	i
CC(C)(C)c1ccc(OCCCC(=O)Nc2ccc(S(N)(=O)=O)cc2)cc1	i	i	i	i	i
O=[N+]([O-])c1ccccc1S(=O)(=O)N1CCN(C2CCN(Cc3ccccc3)CC2)CC1	i	i	i	i	-7.3*
O=C1CC(c2ccc(Cl)cc2)CC(O)=C1C=NCc1ccc(Cl)c(Cl)c1 (stereo not given)	i	i	i	i	-8*
CC12CC(NC(=O)N1c1cccc(C(=O)NCc3ccc4c(c3)OCO4)c1)c1cc(Cl)ccc1O2 (stereo not given)	i	-7*	i	i	i
C=CCN1C(=O)S/C(=C/c2ccsc2)C1=O	i	i	i	i	i
Cc1cc(C(=O)Nc2ccc3c(c2)CCC3)ccc1[N+](=O)[O-]	i	i	i	i	i
Cc1ccc(OCC(=O)NCCNC(=O)c2cccnc2)cc1C	i	i	i	i	i
CCn1c(=S)sc2c(=O)n(-c3ccccc3)c(SC)nc21	7.7*	i	i	i	i
C=CCNC(=S)Nc1c(N)n(C)c(=O)n(C)c1=O	i	i	i	i	i
C=C1CC(C(=O)N/N=C/c2ccc(O)cc2)C1	i	-5.9*	i	i	i
SMILES	MrgX1 allo act	MrgX1 antagonist	MrgX1 agonist	RGS4 inh	RGS4 pot
O=C(CSCc1c(Cl)cccc1Cl)Nc1ccc2c(c1)OCO2	i	i	i	i	-7.5*
O=S1(=O)c2ccccc2N=NN1Cc1ccc(Cl)c(Cl)c1	i	i	29*	i	i
O=C1CCC(C(=O)N2CCCO2)CN1Cc1cccc(C(F)(F)F)c1 (stereo not given)	nt	nt	nt	i	i
CN(C)c1ccc(/C=C/C(=O)c2cc(Cl)ccc2O)cc1	i	-6.8*	i	i	i
O=C(OCC(=O)N(CCc1ccccc1)Cc1ccccc1)c1ccccc1NCCO	i	i	i	i	-8.4*
Oc1ccccc1/C=N/n1c(COc2ccccc2)n[nH]c1=S	6.6*	i	i	i	i
O=C(O)CC1(c2ccc(F)cc2)C2CC3CC(C2)CC1C3 (stereo not given)	i	-6.7*	i	i	i
Cc1csc(N(C(=O)Cc2ccccc2F)c2ccccc2)n1	i	i	i	i	i
COc1ccccc1Cn1c(=O)oc2ccc(C)cc21	i	i	i	i	i
O=C(C[n+]1cc(Br)cc2ccccc21)c1ccc(Cl)cc1	7.4*	i	i	i	i
O=C1CCCC(O)=C1N=Nc1ccc2c(c1)OCO2	i	-5*	i	i	i
CCOC(=O)c1c(NC(C)=O)sc(/C(C)=N/Nc2ccc(C(=O)O)cc2)c1C	i	i	i	i	i
CCOC(=O)CC(=O)CSc1nc(CC)c(C)cc1C#N	i	i	i	i	i
O=C(CNC(=O)c1ccc(Br)o1)NCc1cccc(Cl)c1	i	i	i	i	i
O=C(COC(=O)C12CC3CC(CC(C3)C1)C2)Nc1ccc([N+](=O)[O-])cc1Cl	i	-6.6*	i	i	i
N#CCCS(=O)(=O)c1nnnn1-c1ccccc1	i	i	42*	nt	nt
COC(=O)C/C(N)=C(\C#N)C(=O)OC	i	i	i	i	i
O=C1C(Cc2c[nH]c3ccccc23)NC(=S)N1C1CCCCC1 (stereo not given)	i	i	i	i	i
Cc1ccc(NS(=O)(=O)c2cc(Br)cnc2N)c(Cl)c1	i	i	i	i	-7*
O=[N+]([O-])c1ccc(O)c(/C=N/NC2=NS(=O)(=O)c3ccccc32)c1	8.5*	i	i	i	i
Cc1cccc(N2CCN(C(=O)c3ccc(CS(=O)Cc4ccc(Cl)cc4)o3)CC2)c1C (stereo not given)	i	i	i	i	i
CC(C)(C)c1ccc(C(=O)Nc2ccc(NC(=O)C(=O)O)cc2)o1	i	i	i	i	i
CC(=O)c1ccc(NC(=O)CCS(=O)(=O)c2ccc3c(c2)n(C)c(=O)c(=O)n3C)cc1	i	i	i	i	i
O=C1/C(=C/c2ccc(F)cc2)SC(=S)N1Nc1ncc(C(F)(F)F)cc1Cl	i	i	i	i	-10*
COc1ccccc1-c1coc2cc(O)cc(O)c2c1=O	i	i	34*	i	i
